Reference: ChEMBL document CHEMBL4138248, “Discovery of naphtho[1,2-d]oxazole derivatives as potential anti-HCV agents through inducing heme oxygenase-1 expression” (Eur J Med Chem, 2018)
The source made the active and inactive calls. No cut-off for these calls is given here.

Assays:
Hepatitis C virus [1] = assay: Antiviral activity against HCV infected in human Ava5 cells assessed as inhibition of viral RNA replication at 20 uM after 3 days by RT-qPCR method relative to control; type: functional, Hepacivirus hominis; conditions: Ava5, 72 h
Procedure, shortened: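 Ava5 replicon cells were exposed to 5 or 20 μM for 3 days, starting from 10 mM DMSO stocks diluted in medium. HCV RNA was quantified by RT-qPCR against gapdh and expressed as % inhibition relative to untreated control. Ribavirin was the reference drug. Mean ± SD of three independent experiments.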

[2] = Cytotoxicity against human Ava5 cells assessed as cell viability at 200 uM after 72 hrs by XTT assay relative to control; type: cell-based; conditions: read-out: Activity
Procedure, shortened: (§1)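 XTT viability assay run alongside the antiviral assays. Ava5 cells were plated at 5×10^3 per well and exposed to 20 or 200 μM for 72 h at 37 °C in humidified 5% CO₂. Viability is expressed as % of untreated cells.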

[3] = Induction of HO1 (unknown origin) promoter activity expressed in human Ava5 cells transfected with pHO-1-Luc after 3 days; type: cell-based
Procedure, shortened: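 Ava5 cells were transfected with 0.5 µg pHO-1-Luc, with pCMV-SEAP (0.1 µg) co-transfected for normalization. Cells were then treated at various concentrations for 3 days, and luciferase was read in lysates. Mean ± SD of three independent experiments.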

Hepatitis C virus [4] = assay: Antiviral activity against HCV infected in human Ava5 cells assessed as inhibition of NS5B protein synthesis after 3 days by Western blot method; type: functional, organism-based; conditions: Hepacivirus hominis
Procedure, shortened: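 Ava5 cells, seeded at 5×10^4 per well and grown overnight, were treated for 3 days. Lysates were made in RIPA buffer and 10 µg protein was run on 10% SDS-PAGE. Blots were probed with anti-NS5B, with GAPDH as loading control.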

[5] = molecular target: T1, Heme oxygenase 1 (Homo sapiens) (UniProt P09601); assay: Induction of HO-1-mediated IFN-alpha-5 mRNA expression in human Ava5 cells after 3 days by RT-qPCR method; type: cell-based
T1 sequence (whole entry): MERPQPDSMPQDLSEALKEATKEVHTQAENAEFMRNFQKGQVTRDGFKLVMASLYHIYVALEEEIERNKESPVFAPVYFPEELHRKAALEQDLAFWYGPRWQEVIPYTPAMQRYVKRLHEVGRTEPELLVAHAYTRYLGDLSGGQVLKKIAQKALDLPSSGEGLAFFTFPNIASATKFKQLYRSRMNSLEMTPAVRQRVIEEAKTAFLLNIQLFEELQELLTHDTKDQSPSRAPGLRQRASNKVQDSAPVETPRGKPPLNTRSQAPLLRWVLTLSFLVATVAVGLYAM
Procedure, shortened: (§2)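 Ava5 cells were treated for 3 days at the indicated concentrations. Target mRNAs were measured by RT-qPCR with specific primers and normalized to endogenous gapdh. Results are relative to DMSO-treated cells.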

Hepatitis C virus [6] = assay: (§3) Antiviral activity against HCV infected in human Ava5 cells assessed as inhibition of viral RNA replication after 3 days by RT-qPCR method; type: functional, organism-based, Hepacivirus hominis
Procedure, shortened: (§4)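 Ava5 cells (Huh-7 hepatoma cells carrying an HCV replicon, grown in DMEM/10% FBS with 1 mg·mL⁻¹ G418) were treated for 3 days with a range of concentrations. HCV RNA was measured by RT-qPCR and normalized to cellular gapdh mRNA. Values are mean ± SD of three independent experiments, each in triplicate.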

[7] = molecular target: T1, Heme oxygenase 1 (Homo sapiens); assay: Induction of HO-1-mediated reduction on HCV NS3/4A protease activity in human Huh-7 cells transfected with pEG(DE4AB)SEAP/pNS3/4A after 3 days; type: cell-based
Procedure, shortened: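 Huh-7 cells were co-transfected with the pEG(DE4AB)SEAP reporter and the NS3/4A expression plasmid pNS3/4A, then treated for 3 days. Secreted SEAP activity reports protease activity and is expressed as fold of untreated control (set to 1). Mean ± SD, n=3.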

[8] = Cytotoxicity against human Ava5 cells assessed as decrease in cell viability after 72 hrs by XTT assay; type: cell-based
Procedure, shortened: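 XTT assay on […] Ava5 cells at 5×10^3 per well with serial dilutions for 72 h at 37 °C in 5% CO₂. CC50 is the concentration giving 50% growth inhibition.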

[9] = molecular target: T1, Heme oxygenase 1 (Homo sapiens); assay: Induction of HO-1-mediated ISRE promoter activity in human Ava5 cells transfected with pISRE-Luc after 3 days; type: cell-based
Procedure, shortened: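 Ava5 cells carrying pISRE-Luc (ISRE-driven firefly luciferase) were treated for 3 days at increasing concentrations. Luciferase activity was read in cell lysates, normalized to co-transfected pCMV-SEAP.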

Homo sapiens [10] = species: Homo sapiens; assay: Effect on Keap-1 protein expression in human Ava5 cells at 0.5 to 1 uM after 3 days by Western blot method; type: functional, cell-based
Procedure, shortened: (§5)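 Ava5 cells were treated for 3 days at the indicated concentrations. Whole-cell lysates were immunoblotted with anti-Nrf2, anti-Keap-1, anti-bach1 and anti-GAPDH.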

Hepatitis C virus [11] = assay: Antiviral activity against HCV infected in human Ava5 cells assessed as inhibition of NS5B protein synthesis at 1 uM after 3 days in presence of HO-1 inhibitor SnPP by Western blot method; type: functional, organism-based; conditions: Hepacivirus hominis
Procedure, shortened: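 Ava5 cells were co-incubated for 3 days with test compound at 1 μM plus the HO-1 inhibitor SnPP (tin protoporphyrin IX) at 0–5 μM. Lysates went to western blot for NS5B and GAPDH. RNA went to RT-qPCR normalized to gapdh mRNA. Mean ± SD of three independent experiments.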

Homo sapiens [12] = species: Homo sapiens; assay: Effect on Nrf2 protein expression in human Ava5 cells at 0.5 to 1 uM after 3 days by Western blot method; type: functional, cell-based; procedure, shortened: as §5
Hepatitis C virus [13] = assay: as §3; type: functional, organism-based, Hepacivirus hominis; conditions: Ava5, 72 h; procedure, shortened: as §4
[14] = Cytotoxicity against human Ava5 cells assessed as cell viability at 20 uM after 72 hrs by XTT assay relative to control; type: cell-based; conditions: read-out: Activity; procedure, shortened: as §1
[15] = molecular target: T1, Heme oxygenase 1 (Homo sapiens); assay: Induction of HO-1-mediated IFN-alpha-2 mRNA expression in human Ava5 cells after 3 days by RT-qPCR method; type: cell-based; procedure, shortened: as §2
[16] = Selectivity index, ratio of CC50 for human Ava5 cells to IC50 for HCV; type: toxicity; conditions: read-out: Ratio CC50/IC50
Procedure, shortened: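 SI = CC50/IC50. CC50 comes from 72 h XTT in […] Ava5 cells. IC50 is the concentration giving 50% inhibition of HCV, measured by RT-qPCR after 3 days in Ava5 cells.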

Activity [5]: Dose-dependent effect
IC50 (Hepatitis C virus [6]; Ava5, 72 h): 820 nM
Activity [7]: Dose-dependent effect
Activity [9]: Dose-dependent effect
IC50 (Hepatitis C virus [13]): 630 nM
Activity [15]: Dose-dependent effect
Structure (SMILES): COc1ccc(Nc2cc3oc(-c4ccco4)nc3c3ccccc23)cc1
inhibition at 20 µM (Hepatitis C virus [1]): 94.6%
viability at 72 h, 200 µM [2]: 32.3%
Activity [3]: Dose-dependent effect
inhibition (Hepatitis C virus [4]): Dose-dependent effect
inhibition (Hepatitis C virus [6]; Hepacivirus hominis): Dose-dependent effect
CC50 at 72 h [8]: 144000 nM
Activity (Homo sapiens [10]): inactive
inhibition (Hepatitis C virus [11]): inactive
Activity (Homo sapiens [12]): inactive
viability at 72 h, 20 µM [14]: 89.5%
selectivity ratio [16]: 229
